# Active and inactive are the calls of the source. The calls are words filed in the database; no cut-off is given here.
# Columns and labels:
# [1] = biological target: T1, Aldo-keto reductase family 1 member B1 (Rattus norvegicus, UniProt P07943); assay: Inhibition of aldose reductase (or polyol accumulation) in isolated rat sciatic nerve by compound at 10E-5 M concentration; IA means Not Active; format: tissue-based
# Summary of the method: (§1)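 Isolated rat sciatic nerve incubated in vitro with compound, with polyol accumulation as read-out. Percent inhibition of polyol accumulation recorded at 1 × 10⁻⁵ M.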
# [2] = biological target: Aldo-keto reductase family 1 member B1 (Bos taurus, UniProt P16116); assay: In vitro inhibition of bovine lens aldose reductase
# Rattus norvegicus [3] = assay: Inhibition of galactitol accumulation in lens of rats, by 159 mg/kg of compound; NS means Not Significant; format: functional, organism-based; design: dose 159 mg/kg; conditions: Lens of camera-type eye
# Summary of the method: (§2)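 Rats were fed 20% galactose chow for 4 days with drug, at the dose given in mg/kg. Galactitol was measured in lens and sciatic nerve, and percent inhibition was calculated against galactosemic control rats.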
# Rattus norvegicus [4] = assay: Inhibition of galactitol accumulation in sciatic nerve of rats, by 159 mg/kg of compound; NS means Not Significant.; format: functional, organism-based; design: dose 159 mg/kg; summary of the method: as §2
# [5] = biological target: T1, Aldo-keto reductase family 1 member B1; assay: Inhibition of aldose reductase (or polyol accumulation) in isolated rat sciatic nerve by compound at 10e-5 M concentration; format: tissue-based; summary of the method: as §1
# [6] = biological target: T1, Aldo-keto reductase family 1 member B1; assay: Inhibition of aldose reductase (or polyol accumulation) in isolated rat sciatic nerve by compound at (10E-5) M concentration; format: tissue-based; summary of the method: as §1
# Rattus norvegicus [7] = assay: Inhibition of galactitol accumulation in lens of rats, by 76 mg/kg of compound; NS=Not significant; format: functional, organism-based; design: dose 76 mg/kg; conditions: Lens of camera-type eye; summary of the method: as §2
IC50 [1],IC50 [2] [nM],IC50 [5] [nM],IC50 [6] [nM],Structure (SMILES),inhibition (Rattus norvegicus [3]),inhibition (Rattus norvegicus [4]),inhibition (Rattus norvegicus [7])
Not Active,730,,,CN(CC(=O)O)C(=S)c1cccc2ccccc12,inactive,inactive,
,,540,,COc1ccc2c(C(=S)N(C)CC(=O)O)cccc2c1C(F)(F)F [TOLRESTAT],,,
,240,,2500,CC1=C(CC(=O)O)c2cccc3cccc(c23)C1=O,,,inactive

# Reference: ChEMBL document CHEMBL1124439, “Computer-assisted design and synthesis of novel aldose reductase inhibitors” (J Med Chem, 1989)
